Published values from different studies.
Target: Serine/threonine-protein kinase ICK (CILK1, Homo sapiens, UniProt Q9UPZ9)
Residues used in one study (Q9UPZ9 1-632): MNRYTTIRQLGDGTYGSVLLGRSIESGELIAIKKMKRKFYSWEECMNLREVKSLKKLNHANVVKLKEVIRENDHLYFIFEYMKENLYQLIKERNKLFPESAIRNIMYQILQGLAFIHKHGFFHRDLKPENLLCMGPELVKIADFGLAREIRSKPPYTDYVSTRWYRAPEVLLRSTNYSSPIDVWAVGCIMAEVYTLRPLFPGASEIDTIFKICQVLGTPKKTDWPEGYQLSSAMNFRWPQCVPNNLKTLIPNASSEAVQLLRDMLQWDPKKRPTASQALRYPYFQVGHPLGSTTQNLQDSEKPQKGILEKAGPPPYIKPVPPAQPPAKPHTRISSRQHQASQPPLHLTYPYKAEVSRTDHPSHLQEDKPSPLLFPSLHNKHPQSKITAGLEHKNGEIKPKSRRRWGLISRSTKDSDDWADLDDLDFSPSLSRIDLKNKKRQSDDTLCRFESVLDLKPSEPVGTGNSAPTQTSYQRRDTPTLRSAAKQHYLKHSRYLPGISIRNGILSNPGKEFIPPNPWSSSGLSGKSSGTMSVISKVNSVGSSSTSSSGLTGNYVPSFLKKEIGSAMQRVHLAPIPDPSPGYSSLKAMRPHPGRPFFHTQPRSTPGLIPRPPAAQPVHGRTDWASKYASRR

| Compound | effect on | mode | technique | concentration | measurement | value |
| --- | --- | --- | --- | --- | --- | --- |
| Cc1sc(C(=O)NC2COC2)cc1-n1cc(NC(=O)Nc2c(F)cccc2Cl)cn1 | enzyme activity | inhibitor | – | 10 µM | remaining activity | 100% |
| CC(C)(O)[C@H]1CC[C@H](Nc2ccc3ncc(-c4cccc(C(F)(F)F)c4)n3n2)CC1 | enzyme activity | inhibitor | – | 1 µM | remaining activity | 86% |
| CO[C@@H](C)c1c(Nc2ccc([C@H](N(C)C(=O)C3CCS(=O)(=O)CC3)C(F)(F)F)cc2)cnc2cc(Cl)nn12 | cell-free assay | – | competition with immobilised ligand | 1 µM | remaining binding | 70% |
| Cc1ccc(C(=O)NCc2ccsc2)cc1C#Cc1cn(C(C)C)c2ncnc(N)c12 | enzyme activity | inhibitor | – | 1 µM | activity vs control | 103% |
| CN1CC(Oc2cnc(C#N)cc2-c2ccn3nc(NC(=O)C4CC4)cc3c2)C1 | enzyme activity | inhibitor | – | 1 µM | inhibition | -20% |
| O=C(Nc1cnn(-c2csc(C(=O)NC3COC3)c2)c1)Nc1c(F)cccc1Cl | enzyme activity | inhibitor | – | 5 µM | remaining activity | 96.6% |
| Nc1ncnc2occ(-c3ccc(NC(=O)Nc4cc(C(F)(F)F)ccc4F)cc3)c12 | cell-free assay | – | – | 20 µM | remaining signal | 12% |
| O=C1NC(c2ccccn2)Sc2ccccc21 (stereo not drawn) | cell-free assay | – | competition with immobilised ligand | 1 µM | remaining binding | 86% |
| Cc1ccc(C(=O)Nc2ccc(CN3CCN(C)CC3)c(C(F)(F)F)c2)cc1C#Cc1cnc2cccnn12 | enzyme activity | – | – | 23.5 nM | remaining activity | 96% |
